Screening data from PubChem BioAssay.
Compounds with a hit are over-represented: about 3.1% of the library has one in this group of screens.
PAX8 reporter: inhibitors of PAX8 transcriptional activity in RMG-I cells | RMG-I TPO-luciferase reporter, SteadyGlo, 24 h | inhibition, % at 12.6 µM | hit rate 1.2% among 360,000;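 active means mean replicate inhibition at least 60% with every replicate also reaching 60%; inconclusive means only one of the two criteria is met; inactive means mean below 60% and not all replicates reaching 60%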;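 further: luciferase light reporting Pax8 driven TPO promoter activity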
Env fusion inh: blocks HIV Env-driven cell-cell fusion; hit rate 1.1% among 360,000; AID 651610; inhibition, % at 12.3 µM; HeLa-JRFL Env/CEM21 cell fusion, luciferase;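 active means mean replicate inhibition score of at least 50 and every replicate individually at or above 50; inconclusive means only one of the two criteria met; inactive means mean below 50 and not all replicates reaching 50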
EWS-Fli block: inhibitors of EWS/Fli oncoprotein transcriptional activity; hit rate 0.67% among 350,000; inhibition, % at 12.6 µM; A673 NR0B1-luciferase reporter, viability-normalised; AID 651661;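 active means mean inhibition of at least 50% after viability correction, with every replicate also passing that limit; inconclusive means mean reaches 50% but only one of two replicates passes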;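 further: firefly luciferase signal divided by Alamar Blue viability fluorescence both relative to DMSO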
PGC1a acetyl inh: modulators of PGC1a acetylation; inhibition, % at 15.6 µM; U2OS PGC1a acetylation, AlphaScreen anti-acetyl-lysine; with virally co-expressed GCN5 acetyltransferase; AID 651687; hit rate 0.17% among 350,000;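 active means every replicate shows inhibition of at least 40%; inconclusive means mean inhibition at least 40% but some replicate below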
FGF22 binding: shifts melting point of recombinant human FGF22 | recombinant FGF22 thermal shift, SYPRO orange fluorescence; percent of sucrose octasulfate shift, DMSO zero | activity (Tm shift, normalised), % at 9.99 µM | Q9HCT0 | hit rate 1.5% among 340,000 | AID 651658;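 active means mean Tm shift, scaled 0 neutral to 100 positive control, at about 1.3% or above, every replicate too, limit read from the data; inconclusive means no clear call, values can overlap the other calls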
Target sequence (Q9HCT0 whole entry, looked up): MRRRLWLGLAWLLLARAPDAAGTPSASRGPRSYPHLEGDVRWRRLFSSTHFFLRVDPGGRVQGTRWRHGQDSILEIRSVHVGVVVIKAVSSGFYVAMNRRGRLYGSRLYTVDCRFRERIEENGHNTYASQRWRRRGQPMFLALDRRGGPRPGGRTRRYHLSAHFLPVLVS
FN deposition inh: fibronectin deposition inhibition. AH1F fibroblasts, Alexa488-fibronectin deposition fluorescence, overnight. inhibition, % at 12.6 µM. hit rate 0.086% among 350,000. AID 743247;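 active means mean inhibition across replicates of 30% or more, regardless of how many single replicates reach that level; inconclusive means mean under 30% yet at least half of replicates reach 30%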
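Assay system: AH1F fibroblast monolayer, labelled fibronectin deposition. Amount: 10000 cells per well. Also added: labelled fibronectin 24 nM. Compound: single-point pinned compound. Incubation: cell attachment 1 h, compound and FN exposure overnight. Detection: fluorescence after three HBSS washes, excitation 485 nm, emission 525 nm. Read-out: inhibition of fibronectin deposition signal.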
Large screens that a line does not name were inactive; ! = repeats disagree; [ ] = remark or other dose.

O=C(c1ccc(CSc2ccccc2)cc1)N1CCN(c2ccccc2)CC1	FGF22 binding 43.4
CCCCC(=O)Nc1nnc(CCOC)s1	FGF22 binding 42.9
COc1ccc([Si](C)(C)[C@@H]2[C@@H](CCO)O[C@]3(C(=O)N4c5c(cc(OC)cc53)C(C)=CC4(C)C)[C@H]2C)cc1	PAX8 reporter 106, Env fusion inh 90[16.7 µM] (no result: FN deposition inh)
C[C@@H]1CN([C@H](C)CO)C(=O)Cc2cc(NC(=O)Cn3cnnn3)ccc2O[C@H]1CN(C)C(=O)Nc1ccc(F)cc1	none (no result: FGF22 binding, FN deposition inh)
C[C@H](CO)N1C[C@H](C)[C@H](CN(C)Cc2ccncc2)Oc2ccc(NC(=O)Nc3cccc4ccccc34)cc2CC1=O	none (no result: EWS-Fli block, FGF22 binding, FN deposition inh)
CC1(C(=O)N/N=C/c2ccc3c(c2)OCO3)CC1(Br)Br (stereo unspecified)	Env fusion inh 103 (no result: PGC1a acetyl inh)
COc1cccc(-c2cn(CC[C@H]3CC[C@H](NC(=O)CN(C)C)[C@@H](CO)O3)nn2)c1	none
CC(=O)c1cccc(NC(=O)NCCc2ccc(Cl)cc2)c1	none (no result: Env fusion inh, PGC1a acetyl inh)
O=C(NC1=NCCS1)c1ccc(Cl)c(S(=O)(=O)N2CCCCC2)c1	none (no result: EWS-Fli block, FGF22 binding)
CC(=O)N1[C@@H]2c3ccc(C4=CCCCC4)c(=O)n3C[C@H]1[C@H](CO)[C@H]2C(=O)N[C@@H](C)c1ccccc1	none (no result: PAX8 reporter, PGC1a acetyl inh, FN deposition inh)
C=C1C(=O)O[C@H]2C1CC[C@@](C)(O)C13C=CC(C)(C21)C1(C3)C(=O)O[C@@H]2C3C(C)=CCC3[C@](C)(O)C[C@H](OC(C)=O)C21 (stereo partly specified)	PAX8 reporter 87
Cc1cc2nc(N3C(=O)CNC3=S)sc2cc1C	FGF22 binding 43
O=C(O)COc1ccc(Cl)cc1C1CCCCC1	FGF22 binding 43
CC[N+](CC)(CCCCS(=O)(=O)[O-])CCNP1(=O)C=C(c2ccccc2)OC(c2ccccc2)=C1	FGF22 binding 44 (no result: PGC1a acetyl inh)
CC(=O)Oc1ccc(-c2csnn2)cc1	PGC1a acetyl inh 94.6 (no result: PAX8 reporter, Env fusion inh, EWS-Fli block, FGF22 binding, FN deposition inh)
CN1c2ccc(Br)cc2[C@@H]2[C@@H](CCN2C(=O)Nc2cccc(F)c2)[C@@H]1CO	none (no result: Env fusion inh)
COc1ccccc1N1CCN(C(=O)c2ccc(CSc3ccccc3)cc2)CC1	none (no result: EWS-Fli block, FGF22 binding)
OC[C@H]1[C@@H](c2ccc(-c3ccccc3F)cc2)[C@H]2CN(Cc3cccnc3)CCCCN21	none (no result: Env fusion inh, EWS-Fli block, FN deposition inh)
CC(C)NC(=O)N(C)C[C@H]1Oc2c(NC(=O)Nc3ccc4c(c3)OCO4)cccc2C(=O)N([C@@H](C)CO)C[C@H]1C	none (no result: FN deposition inh)
O=C(N/N=C/c1ccc[nH]1)c1ccc(COc2cccc3cccnc23)cc1	PAX8 reporter 79, Env fusion inh 71
C[C@H]1CN([C@@H](C)CO)C(=O)c2cc(NC(=O)C3CC3)ccc2O[C@H]1CN(C)Cc1ccc(C(=O)O)cc1	none (no result: EWS-Fli block, FN deposition inh)
NC1(C#Cc2ccc3c(=O)c4ccccc4sc3c2)CCCCC1	none
CO[C@@H]1CN(C)C(=O)c2cc(NS(=O)(=O)c3cn(C)cn3)ccc2OC[C@H](C)N(CC2CC2)C[C@@H]1C	none (no result: PAX8 reporter)
OC[C@@H]1CN(Cc2ccccc2)C[C@H](n2cnc3c(NCc4ccc(F)cc4)ncnc32)O1	PGC1a acetyl inh inconclusive
CCOC(=O)[C@]12CCCC=C1N(Cc1cccc3ccccc13)C(=O)[C@H](CC(=O)NCc1ccc(OC)c(OC)c1)C2	Env fusion inh 56 (no result: PGC1a acetyl inh)
CCOc1ccc(C2CC(=O)c3c([nH]c(C(=O)OC)c3C)C2)cc1OC (stereo unspecified)	none (no result: PAX8 reporter, Env fusion inh, EWS-Fli block, FGF22 binding, FN deposition inh)
O=C(C[C@H]1CC[C@@H](NC(=O)Nc2ccccc2F)[C@@H](CO)O1)NCc1ccc(Cl)cc1	Env fusion inh 59.5[16.7 µM]
CNc1cc(-n2nc(C)cc2-c2ccccc2)ncn1	none (no result: EWS-Fli block, FGF22 binding)
COC(=O)c1ccc(OCC(O)CN2C(=O)c3ccccc3S2(=O)=O)cc1 (stereo unspecified)	FGF22 binding 43.0
CCOc1ccc(-n2c(SCC(=O)c3c(N)n(C)c(=O)n(C)c3=O)nnc2-c2cccnc2)cc1	PAX8 reporter 81.1 (no result: Env fusion inh, PGC1a acetyl inh)
CCOC(=O)[C@]12CCCC=C1N(Cc1ccccc1)C(=O)[C@H](CC(=O)NCc1ccc(OC)c(OC)c1)C2	none (no result: PGC1a acetyl inh)
Cc1ccc2c(c1)c1c3n2CCN(CCC(=O)O)C3CCC1 (stereo unspecified)	none (no result: PGC1a acetyl inh)
COc1ccc(NC(C)=O)cc1S(=O)(=O)N1CCn2cccc2C1C (stereo unspecified)	none (no result: Env fusion inh)
COc1cccc(-c2ccc3c(c2)[C@@H]2[C@@H](CCN2S(=O)(=O)c2cccc(OC)c2)[C@@H](CO)N3)c1	FN deposition inh 38.1 (no result: Env fusion inh)
CSc1nc2ccccc2n1Cc1cccc([N+](=O)[O-])c1	FGF22 binding 44
CO[C@H](CN(C)C(=O)C1CC1)[C@H](C)CN(C(=O)Nc1ccc(C(F)(F)F)cc1)[C@@H](C)CO	Env fusion inh 55.6[16.7 µM]
CC(=O)c1cccc(NC(=O)c2ccccc2-c2ccccc2C(=O)O)c1	none
COc1ccc(-c2ccc3c(c2)[C@@H]2[C@@H](CCN2S(=O)(=O)c2ccc(OC)cc2)[C@@H](CO)N3C)cc1	PAX8 reporter 85.3 (no result: Env fusion inh)
C[C@H]1CN([C@@H](C)CO)C(=O)CCCn2cc(nn2)CO[C@H]1CN(C)Cc1ccc(O)cc1	none (no result: PAX8 reporter)
Cc1cc(C)cc(NC(=O)c2ccc([N+](=O)[O-])o2)c1	PAX8 reporter 75
COC/C=C/C1=CC2=CC(=O)C(C)(OC(=O)c3cnc4ccccc4n3)C(=O)C2=CN1c1ccccc1 (stereo unspecified)	PAX8 reporter 67 (no result: PGC1a acetyl inh)
C[C@@H]1CCCCO[C@H](CN(C)C(=O)Cc2ccccc2)[C@@H](C)CN([C@H](C)CO)C(=O)c2cc(NC(=O)c3ccccc3)ccc2O1	none (no result: PAX8 reporter)
CCN(C[C@H]1N[C@@](C)(C(=O)OC)[C@H]2C(=O)N(C)C(=O)[C@@H]12)C(C)=O	FGF22 binding 43 (no result: PGC1a acetyl inh)
O=C(O)C1Cc2ccccc2CN1C(=O)COc1ccc(Cl)cc1 (stereo unspecified)	FGF22 binding 43.3
Cc1ccc(NC(=O)OCCN2CCN(S(=O)(=O)c3ccc(C)cc3)CCC2=O)cc1	none
CCOc1cc(S(=O)(=O)N(Cc2ccccc2)Cc2ccccc2)c(OCC)cc1-n1cnnn1	Env fusion inh 63.2 (no result: PAX8 reporter, EWS-Fli block, FGF22 binding, FN deposition inh)
COc1ccc(C(=O)Nc2ccc(N3CCOCC3)cc2)cc1S(=O)(=O)N1CCOCC1	none
C[C@H](CO)N1C[C@H](C)[C@@H](CN(C)C(=O)C2CCCCC2)OCCCC[C@H](C)Oc2ccc(NC(=O)Cc3ccccc3)cc2C1=O	none (no result: FN deposition inh)
CSc1nsc(SCC(=O)Nc2ccc(O)c(C(=O)O)c2)n1	none (no result: PGC1a acetyl inh)
O=C(NC1=NCCS1)c1ccc(Cl)c(S(=O)(=O)N2CCOCC2)c1	FGF22 binding 43
O=C(C[C@@H]1CC[C@H]2[C@@H](COC[C@H](O)CN2C(=O)Nc2ccc(Cl)c(Cl)c2)O1)NCc1ccc(F)cc1	none (no result: Env fusion inh)
COc1ccc2c3c(n(C)c2c1)[C@H](CO)N(Cc1ccccc1OC)CC31CN(CC2CCOCC2)C1	none (no result: PAX8 reporter, Env fusion inh, FGF22 binding, FN deposition inh)
CC=Cc1ccc2n(c1=O)C[C@H]1[C@H](CO)[C@@H](C(=O)NCC)[C@@H]2N1Cc1ccccc1 (mixture of isomers)	none (no result: Env fusion inh, PGC1a acetyl inh, FN deposition inh)
O=C1c2ccccc2S(=O)(=O)N1CC(O)COc1ccc(Cl)cc1 (stereo unspecified)	none (no result: PAX8 reporter, EWS-Fli block, FGF22 binding)
